The text below walks through data of ChEMBL document CHEMBL4431309, “17β-Hydroxy-18-acetoxywithanolides from Aeroponically Grown Physalis crassifolia and Their Potent and Selective Cytotoxicity for Prostate Cancer Cells” (J Nat Prod, 2016).

Calls of active or inactive are those of the source. No cut-off for these calls is given here.

Data set [1] has as its system LNCaP. Description: Cytotoxicity against human LNCAP cells up to 5 uM after 72 hrs by resazurin-based colorimetric assay. The data set is classed as functional, cell-based. Put shortly: (§1)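 Androgen-sensitive human prostate adenocarcinoma line (LNCaP). Doxorubicin served as positive control and DMSO as negative control. Compounds were tested at concentrations up to 5.0 μM.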
In general terms: Resazurin is reduced to fluorescent resorufin, in cell work by metabolically active cells.

The subject of data set [2] is PC-3M. Briefly: Cytotoxicity against human PC3M cells up to 5 uM after 72 hrs by resazurin-based colorimetric assay. The data set is classed as functional, cell-based. In short, it runs like this:
(§2)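 Metastatic human prostate adenocarcinoma line (PC-3M). Controls were doxorubicin (positive) and DMSO (negative). The highest concentration tested was 5.0 μM.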

For data set [3], the system named is NCI-H460. Description: Cytotoxicity against human NCI-H460 cells up to 5 uM after 72 hrs by resazurin-based colorimetric assay. The data set is classed as functional, cell-based. In short, it runs like this: (§3)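 Human non-small-cell lung cancer line (NCI-H460). Doxorubicin was included as positive control and DMSO as negative control. The maximum concentration tested was 5.0 μM.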

In data set [4] the test system is MCF7. Description: Cytotoxicity against human MCF7 cells up to 5 uM after 72 hrs by resazurin-based colorimetric assay. The data set is classed as functional, cell-based. In short, it runs like this: (§4)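 Human breast cancer line (MCF-7). Doxorubicin was the positive control and DMSO the negative control. Testing went up to 5.0 μM.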
For data set [5], the system named is HFF. Briefly: Cytotoxicity against human HFF cells up to 5 uM after 72 hrs by resazurin-based colorimetric assay. The data set is classed as cell-based. In short, it runs like this: (§5)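 Doxorubicin (positive) and DMSO (negative) were run as controls. Compounds were tested up to a highest concentration of 5.0 μM.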
In data set [6] the test system is SF-268. Briefly: Cytotoxicity against human SF268 cells up to 5 uM after 72 hrs by resazurin-based colorimetric assay. The class given is functional, cell-based. In short, it runs like this: as §5
Data set [7] deals with PC-3M. Briefly: Cytotoxicity against human PC3M cells after 72 hrs by resazurin-based colorimetric assay. The class given is functional, cell-based. In short, it runs like this:
as §2

The subject of data set [8] is LNCaP. Briefly: Cytotoxicity against human LNCAP cells after 72 hrs by resazurin-based colorimetric assay. The data set is classed as functional, cell-based. In short, it runs like this: as §1
Data set [9] deals with NCI-H460. Description: Cytotoxicity against human NCI-H460 cells after 72 hrs by resazurin-based colorimetric assay. The following applies: NCI-H460, 72 h. The data set is classed as functional, cell-based. Put shortly:
as §3

Data set [10] relates to MCF7. Briefly: Cytotoxicity against human MCF7 cells after 72 hrs by resazurin-based colorimetric assay. The data set is classed as functional, cell-based. The following applies: MCF7, 72 h. Put shortly:
as §4

The test system of data set [11] is SF-268. Description: Cytotoxicity against human SF268 cells after 72 hrs by resazurin-based colorimetric assay. The data set is classed as functional, cell-based. The following applies: SF-268, 72 h. Put shortly:
as §5

For data set [12], the system named is HFF. Description: Cytotoxicity against human HFF cells after 72 hrs by resazurin-based colorimetric assay. The data set is classed as cell-based. In short, it runs like this:
as §5

With `C/C(=C1/C(=O)C[C@H]2[C@@H]3[C@@H]4O[C@@H]4[C@@]4(O)CC=CC(=O)[C@]4(C)[C@H]3CC[C@]12C)[C@H]1C[C@]2(C)O[C@]2(C)[C@H](O)O1`, the outcome with LNCaP [1], with PC-3M [2], with NCI-H460 [3], in the data set with MCF7 [4] and in the data set with SF-268 [6] was inactive. The Activity result in the data set on HFF [5] was “Non-Toxic”.
One may read the IC50 as the concentration that inhibits the measured activity by half. A higher IC50 goes with a need for much substance. On to `CC(=O)OC[C@]12CC[C@H]3[C@@H](CC=C4CC=CC(=O)[C@@]43C)[C@]1(O)CC[C@@]2(O)[C@@](C)(O)[C@H]1CC(C)=C(CO)C(=O)O1`, for which the IC50 is above 5 µM with PC-3M [7]; 3.7 µM in the data set on LNCaP [8]; above 5 µM in the data set with NCI-H460 [9]; above 5 µM in the data set with MCF7 [10]; above 5 µM in the data set with SF-268 [11].
With `CC(=O)OC[C@]12CC[C@H]3[C@@H](CC=C4CC=CC(=O)[C@@]43C)[C@]1(O)[C@@H](OC(C)=O)C[C@@]2(O)[C@@](C)(O)[C@H]1CC(C)=C(CO)C(=O)O1`, the outcome with LNCaP [1], with PC-3M [2], in the data set on NCI-H460 [3], with MCF7 [4] and with SF-268 [6] was inactive. Also, the Activity entry in the data set on HFF [5] is recorded as “Non-Toxic”.
Take `CC(=O)OC[C@]12CC[C@H]3[C@@H](CC=C4C[C@@H](OS(=O)(=O)O)CC(=O)[C@@]43C)[C@]1(O)CC[C@@]2(O)[C@@](C)(O)[C@H]1CC(C)=C(C)C(=O)O1`: the IC50 in the data set with PC-3M [7] was 0.56 µM; in the data set on HFF [12], above 5 µM; in the data set on LNCaP [8], 0.21 µM; in the data set with NCI-H460 [9], 3.8 µM; with MCF7 [10], 2.2 µM; in the data set on SF-268 [11], above 5 µM.
With `CC(=O)OC[C@]12CC[C@H]3[C@@H](CC=C4CC=CC(=O)[C@@]43C)[C@]1(O)[C@@H](OC(C)=O)C[C@@]2(O)[C@@](C)(O)[C@H]1CC(C)=C(CO[C@@H]2O[C@H](CO)[C@@H](O)[C@H](O)[C@H]2O)C(=O)O1`, the outcome with LNCaP [1], in the data set on PC-3M [2], in the data set on NCI-H460 [3], with MCF7 [4] and with SF-268 [6] was inactive. Moreover, the Activity result in the data set with HFF [5] is reported as “Non-Toxic”.
In the case of `CC(=O)OC[C@]12CC[C@H]3[C@@H](CC=C4CC=CC(=O)[C@@]43C)[C@]1(O)[C@@H](O)C[C@@]2(O)[C@@](C)(O)[C@H]1CC(C)=C(C)C(=O)O1`, the IC50 in the data set with PC-3M [7] is 0.6 µM; with LNCaP [8] it was 0.19 µM; in the data set with NCI-H460 [9], above 2.5 µM; in the data set with MCF7 [10] it was above 2.5 µM; in the data set on SF-268 [11], above 2.5 µM.
With `CC(=O)OC[C@]12CC[C@H]3[C@@H](CC=C4CC=CC(=O)[C@@]43C)[C@]1(O)[C@@H](OC(C)=O)C[C@@]2(O)[C@@](C)(O)[C@H]1CC(CO[C@@H]2O[C@H](CO)[C@@H](O)[C@H](O)[C@H]2O)=C(C)C(=O)O1`, the result with LNCaP [1], in the data set with PC-3M [2], with NCI-H460 [3], in the data set with MCF7 [4] and with SF-268 [6] was inactive. In the data set on HFF [5], the Activity entry is reported as “Non-Toxic”.
On to `CC(=O)OC[C@]12CC[C@H]3[C@@H](CC=C4CC=CC(=O)[C@@]43C)[C@]1(O)CC[C@@H]2[C@@](C)(O)[C@@H]1OC(=O)C(C)=C(C)[C@@H]1O`, for which the outcome in the data set with LNCaP [1], in the data set with PC-3M [2], with NCI-H460 [3], in the data set on MCF7 [4] and with SF-268 [6] was inactive. The Activity result in the data set on HFF [5] is listed as “Non-Toxic”.
With `CC(=O)OC[C@]12CC[C@H]3[C@@H](C[C@H]4O[C@]45CC=CC(=O)[C@]35C)[C@]1(O)[C@@H](OC(C)=O)C[C@@]2(O)[C@@](C)(O)[C@H]1CC(C)=C(C)C(=O)O1`, the IC50 was 1.8 µM in the data set with PC-3M [7]; 1.2 µM in the data set with LNCaP [8]; above 2.5 µM with NCI-H460 [9]; above 2.5 µM in the data set with MCF7 [10]; above 2.5 µM in the data set with SF-268 [11].
`COc1cccc2c1C(=O)c1c(O)c3c(c(O)c1C2=O)C[C@@](O)(C(=O)CO)C[C@@H]3O[C@H]1C[C@H](N)[C@H](O)[C@H](C)O1` [DOXORUBICIN]: the IC50 in the data set with PC-3M [7] is 0.25 µM; with MCF7 [10], 0.32 µM.
Regarding `CC1=C(CO)C(=O)O[C@@H]([C@@H](C)[C@H]2CC[C@H]3[C@@H]4C[C@H]5O[C@]56[C@@H](O)C=CC(=O)[C@]6(C)[C@H]4CC[C@]23C)C1` [WITHAFERIN A], the IC50 is 0.41 µM with PC-3M [7], above 6.8 µM in the data set on HFF [12], below 0.4 µM with NCI-H460 [9] and below 0.4 µM in the data set with SF-268 [11].
On to `CC(=O)OC[C@]12CC[C@H]3[C@@H](CC=C4C=CCC(=O)[C@@]43C)[C@]1(O)[C@@H](OC(C)=O)C[C@@]2(O)[C@@](C)(O)[C@H]1CC(CO)=C(C)C(=O)O1`, for which the outcome with LNCaP [1], in the data set on PC-3M [2], in the data set with NCI-H460 [3], in the data set on MCF7 [4] and in the data set on SF-268 [6] was inactive. In the data set with HFF [5], the Activity entry is listed as “Non-Toxic”.
As for `CC(=O)OC[C@]12CC[C@H]3[C@@H](CC=C4C[C@@H](OS(=O)(=O)O)CC(=O)[C@@]43C)[C@]1(O)[C@@H](OC(C)=O)C[C@@]2(O)[C@@](C)(O)[C@H]1CC(C)=C(C)C(=O)O1`, the IC50 is 0.43 µM in the data set with PC-3M [7]; 0.12 µM in the data set with LNCaP [8]; 2.5 µM in the data set on NCI-H460 [9]; above 5 µM in the data set on MCF7 [10]; 2.8 µM in the data set with SF-268 [11].
For `CC(=O)OC[C@]12CC[C@H]3[C@@H](CC=C4CC=CC(=O)[C@@]43C)[C@]1(O)CC[C@@H]2[C@@](C)(O)[C@H]1CC(C)=C(C)C(=O)O1`, the outcome in the data set with LNCaP [1], with PC-3M [2], in the data set with NCI-H460 [3], with MCF7 [4] and in the data set with SF-268 [6] was inactive. The Activity entry in the data set with HFF [5] is “Non-Toxic”.
Take `CC1=C(C)C(=O)O[C@@H]([C@](C)(O)[C@H]2CC[C@@]3(O)[C@@H]4[C@@H]5O[C@@H]5[C@@]5(O)CC=CC(=O)[C@]5(C)[C@H]4CC[C@]23C)C1`: the result with LNCaP [1], with PC-3M [2], in the data set with NCI-H460 [3], in the data set on MCF7 [4] and with SF-268 [6] was inactive. In addition, the Activity entry in the data set on HFF [5] is reported as “Non-Toxic”.
